Test results from ChEMBL document CHEMBL1157342, “Isolation of gelsedine-type indole alkaloids from Gelsemium elegans and evaluation of the cytotoxic activity of gelsemium alkaloids for A431 epidermoid carcinoma cells” (J Nat Prod, 2006).

These compounds were tested on A-431 (assay: Cytotoxicity against human A431 cells after 48 hrs by trypan blue test). Conditions: A-431, 48 h.
Type: functional, cell-based
Method in brief: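 A431 human epidermoid carcinoma cells were grown at 5% CO2, 37 °C, seeded in 12-well plates at 1 × 10^5 cells/well and treated at semiconfluence (about 5 × 10^5 cells/well). DMSO stocks (100 mM) were diluted in serum-free RPMI-1640 to 10 nM–100 µM final, with DMSO below 0.1%. After 48 h, cells were counted in a Bürker-Türk chamber with trypan blue. Survival was expressed as % of untreated control. EC50 was taken from three independent experiments, mean ± SEM.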
`CC[C@H]1N[C@H]2C[C@@]3(C(=O)N(OC)c4ccccc43)[C@H]3C[C@@H]1[C@@H]2CO3` [GELSEDINE] was tested, and the EC50 was 0.35 µM. With `CCC1=N[C@H]2C[C@@]3(C(=O)N(OC)c4ccccc43)[C@@H]3OC[C@H]2[C@H]1[C@H]3OC(C)=O` the EC50 was 0.25 µM. Compound `CC[C@H]1N[C@H]2C[C@@]3(C(=O)N(OC)c4cc(OC)ccc43)[C@H]3C[C@@H]1[C@@H]2CO3` [GELSEMICINE] has an EC50 of 0.75 µM. For `CCC1=N[C@H]2C[C@@]3(C(=O)N(OC)c4ccccc43)[C@@H]3OC[C@H]2[C@@]1(O)[C@H]3O`, the EC50 was 1.3 µM. `CCC1=N[C@H]2C[C@@]3(C(=O)N(OC)c4ccccc43)[C@H]3C[C@@H]1[C@@H]2CO3` [GELSENICINE] gave an EC50 of 37 µM. In the case of `CCC1=N[C@H]2C[C@@]3(C(=O)N(OC)c4cc(OC)ccc43)[C@@H]3OC[C@H]2[C@H]1[C@H]3O`, the EC50 is reported as > 100 µM. In the case of `CCC1=N[C@H]2C[C@@]3(C(=O)N(OC)c4ccccc43)[C@@H]3OC[C@H]2[C@H]1[C@H]3O`, the EC50 is reported as > 100 µM. With `C=C[C@@]12CN(C)[C@H]3C[C@]14C(=Nc1ccccc14)[C@@H]1C[C@@H]2[C@@H]3CO1` [KOUMINE] the EC50 was > 100 µM. For `C/C=C1\CN(C)[C@H]2C[C@@]3(C(=O)N(OC)c4ccccc43)[C@H]3C[C@@H]1[C@@H]2CO3` [HUMANTENINE], the EC50 was > 100 µM. In the case of `C/C=C1\CN2[C@H]3Cc4c([nH]c5ccccc45)[C@@H]2C[C@@H]1C3(CO)C(=O)OC` (some centres undefined), the EC50 is reported as > 100 µM. In the case of `CCC(=O)[C@]12N[C@H]3C[C@@]4(C(=O)N(OC)c5ccccc54)[C@H](OC[C@H]31)[C@@H]2O` [GELSEMOXONINE], the EC50 is reported as > 100 µM. In the case of `C=C[C@]12CN(C)[C@@H]3[C@H]4CO[C@H](C[C@H]41)[C@]1(C(=O)Nc4ccccc41)[C@@H]32` [GELSEMINE], the EC50 is reported as > 100 µM. In the case of `C/C=C1\CN(C)[C@H]2C[C@@]3(C(=O)N(OC)c4cc(OC)ccc43)[C@H]3C[C@@H]1[C@@H]2CO3`, the EC50 is reported as > 100 µM. `CCC1=N[C@H]2C[C@@]3(C(=O)N(OC)c4ccccc43)[C@@H]3OC[C@H]2[C@@]1(O)[C@H]3OC(C)=O` gave an EC50 of 36 µM.
